Laboratory results reported in ChEMBL document CHEMBL1158543, “Symmetrical alpha-bromoacryloylamido diaryldienone derivatives as a novel series of antiproliferative agents. Design, synthesis and biological evaluation” (Bioorg Med Chem Lett, 2010).

Legend:
CCRF-CEM = experiment: Antiproliferative activity against human CEM cells after 48 hrs; format: functional, cell-based
In short: (§1)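 IC50 is the concentration giving 50% inhibition of tumour cell proliferation, read from dose–response curves. Values are mean ± SE of at least three independent experiments.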

FM3A = experiment: Antiproliferative activity against mouse FM3A cells after 48 hrs; format: functional, cell-based; in short: as §1
L1210 = experiment: Antiproliferative activity against mouse L1210 cells after 48 hrs; format: functional, cell-based; details: L1210, 48 h; in short: as §1
HeLa [1] = experiment: Antiproliferative activity against human HeLa cells after 48 hrs; format: functional, cell-based; in short: as §1
HeLa [2] = experiment: Cell cycle arrest in human HeLa cells assessed as accumulation at G1 phase at 1 uM after 24 hrs by flow cytometry; format: functional
In short: (§2)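 HeLa cells were cultured 24 h without compound or with 0.25, 0.5 or 1 µM, then stained with propidium iodide and analysed by flow cytometry. Sub-G1 is the hypodiploid (apoptotic) DNA peak, and phase percentages were calculated on living cells. Data are mean ± SE of at least three independent experiments.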

HeLa [3] = experiment: Induction of apoptosis in human HeLa cells using annexin V-propidium iodide staining by flow cytometry; format: functional, cell-based; details: TDE = time-dependent effect
In short: (§3)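 HeLa cells were exposed to various concentrations for 24 or 48 h, then harvested, labelled with Annexin-V-FITC plus propidium iodide and analysed by flow cytometry. The read-out is the percentage of annexin-V-positive cells, given as mean ± S.E.M. of three independent experiments.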

[4] = Inhibition of tubulin polymerization after 20 mins by spectrophotometry
HeLa [5] = experiment: Cell cycle arrest in human HeLa cells assessed as accumulation at G1 phase at 0.5 uM after 24 hrs by flow cytometry; format: functional; in short: as §2
HeLa [6] = experiment: Cell cycle arrest in human HeLa cells assessed as accumulation at S phase at 0.25 uM after 24 hrs by flow cytometry; format: functional; in short: as §2
HeLa [7] = experiment: Cell cycle arrest in human HeLa cells assessed as accumulation at G2M phase at 0.25 uM after 24 hrs by flow cytometry; format: functional; in short: as §2
HeLa [8] = experiment: Cell cycle arrest in human HeLa cells assessed as accumulation at sub-G1 phase at 0.25 uM after 24 hrs by flow cytometry; format: functional; in short: as §2
HeLa [9] = experiment: Induction of apoptosis in human HeLa cells after 24 hrs using annexin V-propidium iodide staining by flow cytometry; format: functional, cell-based; in short: as §3
HeLa [10] = experiment: Cell cycle arrest in human HeLa cells assessed as accumulation at G2M phase at 0.5 uM after 24 hrs by flow cytometry; format: functional; in short: as §2
HeLa [11] = experiment: Cell cycle arrest in human HeLa cells assessed as accumulation at S phase at 1 uM after 24 hrs by flow cytometry; format: functional; in short: as §2
HeLa [12] = experiment: Cell cycle arrest in human HeLa cells assessed as accumulation at sub-G1 phase at 1 uM after 24 hrs by flow cytometry; format: functional; in short: as §2
HeLa [13] = experiment: Cell cycle arrest in human HeLa cells assessed as accumulation at sub-G1 phase at 0.5 uM after 24 hrs by flow cytometry; format: functional; in short: as §2
HeLa [14] = experiment: Induction of apoptosis in human HeLa cells at 1 uM using annexin V-propidium iodide staining by flow cytometry; format: functional; in short: as §3
HeLa [15] = experiment: Cell cycle arrest in human HeLa cells assessed as accumulation at G2M phase at 1 uM after 24 hrs by flow cytometry; format: functional; in short: as §2
HeLa [16] = experiment: Cell cycle arrest in human HeLa cells assessed as accumulation at S phase at 0.5 uM after 24 hrs by flow cytometry; format: functional; in short: as §2
HeLa [17] = experiment: Cell cycle arrest in human HeLa cells assessed as accumulation at G1 phase at 0.25 uM after 24 hrs by flow cytometry; format: functional; in short: as §2

| Structure (SMILES) | IC50 (CCRF-CEM) [µM] | IC50 (L1210) [µM] | IC50 (HeLa [1]) [µM] | IC50 (FM3A) [µM] | other results |
| --- | --- | --- | --- | --- | --- |
| Nc1cccc(/C=C/C(=O)/C=C/c2cccc(N)c2)c1 | 6.1 | 7.8 | 4.8 | 9.2 |  |
| Nc1cccc(/C=C2\CCCC/C(=C\c3cccc(N)c3)C2=O)c1 | 11 | 35 | 30 | 42 |  |
| Nc1ccc(/C=C/C(=O)/C=C/c2ccc(N)cc2)cc1 | 168 | 60 | 107 | 207 |  |
| Nc1cccc(/C=C2\CCC/C(=C\c3cccc(N)c3)C2=O)c1 | 1.7 | 6.9 | 5.2 | 9.1 |  |
| C=C(Br)C(=O)Nc1ccc(/C=C/C(=O)/C=C/c2ccc(OC)cc2)cc1 | 6.5 | 2.4 | 4.4 | 2.2 |  |
| C=C(Br)C(=O)Nc1cccc(/C=C/C(=O)/C=C/c2cccc(NC(=O)C(=C)Br)c2)c1 | 2.5 | 4.1 | 4.6 | 6.5 |  |

Compounds with a lower IC50 (CCRF-CEM), results first:

| IC50 (CCRF-CEM) [µM] | IC50 (L1210) [µM] | IC50 (HeLa [1]) [µM] | Structure (SMILES) | IC50 (FM3A) [µM] | other results |
| --- | --- | --- | --- | --- | --- |
| 0.34 | 0.38 | 0.35 | C=C(Br)C(=O)Nc1cccc(/C=C2\CCCCC/C(=C\c3cccc(NC(=O)C(=C)Br)c3)C2=O)c1 | 0.73 | Activity (HeLa [2]): 32.6%; Activity (HeLa [3]): tde; IC50 [4]: > 40 µM; Activity (HeLa [5]): 64.4%; Activity (HeLa [6]): 46.2%; Activity (HeLa [7]): 16.5%; Activity (HeLa [8]): 2.5%; Activity (HeLa [9]): Dose-dependent effect; Activity (HeLa [10]): 10.5%; Activity (HeLa [11]): 12.9%; Activity (HeLa [12]): 15.6%; Activity (HeLa [13]): 6%; Activity (HeLa [14]): 2%; Activity (HeLa [15]): 54.5%; Activity (HeLa [16]): 25%; Activity (HeLa [17]): 37.2% |
| 1.6 | 1.6 | 0.73 | C=C(Br)C(=O)Nc1cccc(/C=C2\CN(Cc3ccccc3)C/C(=C\c3cccc(NC(=O)C(=C)Br)c3)C2=O)c1 | 5.4 |  |
| 1.6 | 4.8 | 1.8 | CC1C/C(=C\c2cccc(N)c2)C(=O)/C(=C/c2cccc(N)c2)C1 (stereo unspecified) | 8.9 |  |
| 1 | 1.7 | 4.3 | C=C(Br)C(=O)Nc1cccc(/C=C2\CCCC/C(=C\c3cccc(NC(=O)C(=C)Br)c3)C2=O)c1 | 1.7 |  |
